Results on three molecules are retold here after ChEMBL document CHEMBL4138106, “Indole-coumarin-thiadiazole hybrids: An appraisal of their MCF-7 cell growth inhibition, apoptotic, antimetastatic and computational Bcl-2 binding potential” (Eur J Med Chem, 2017).

The source made the active and inactive calls. No cut-off for these calls is given here.

The term IC50 denotes the point on the concentration scale where inhibition reaches its midpoint.

In one experiment the test system is Vero. Briefly: Cytotoxicity against African green monkey Vero cells assessed as growth inhibition after 48 hrs by MTT assay. As to conditions: Chlorocebus sabaeus. It counts as cell-based. The essentials:
(§1)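 Cells grown in DMEM with 10% FBS plus antibiotics at 37 °C under 5% CO2. 5×10^3 cells/well seeded and cultured overnight, then exposed to a range of concentrations for 48 h. Working dilutions made in DMEM from 25 mM DMSO stocks, with DMSO vehicle controls and vincristine as positive control. MTT at 1 mg/mL for 4 h, formazan dissolved in DMSO, A570. Viability taken relative to vehicle after blank subtraction.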
Background: Tetrazolium assays rely on reduction of a dye to a coloured formazan, in cell work by metabolically active cells.

Experiment [1] has as its system MCF7. Briefly: Cytotoxicity against human MCF7 cells assessed as growth inhibition after 48 hrs by MTT assay. It is filed as functional, cell-based. The conditions noted are these: MCF7, 48 h. The essentials:
as §1

The test system of experiment [2] is MCF7. Put plainly: Induction of apoptosis in human MCF7 cells assessed as early apoptotic cells at 10 uM after 24 hrs by Acridine orange-ethidium bromide dual staining based fluorescence microscopic analysis. It is filed as functional, cell-based. The gist of the method:
(§2)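 MCF-7 cells in 96-well plates exposed to test compound for 24 h at 37 °C in 5% CO2. Gross morphology first checked by phase contrast. Medium then removed and acridine orange (7.5 μg)/ethidium bromide (25 μg) stain added. Cells viewed by fluorescence microscopy through an FITC filter and scored as viable, early apoptotic, late apoptotic or nonviable by colour and nuclear form, against vehicle control.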

Experiment [3] deals with MCF7. Briefly: Induction of apoptosis in human MCF7 cells assessed as expression in caspase 8 at 10 uM after 24 hrs by spectrofluorimetric analysis. It is filed as functional, cell-based. The gist of the method:
(§3)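 Initiator caspases 2, 8 and 9 measured in MCF-7 cells after 24 h exposure to 10 μM, using a fluorogenic caspase profiling kit (ex 380/em 460 nm). Signals normalized to vehicle control, set as 1, and expressed as fold change. Mean ± SD of three independent trials.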

In experiment [4] the test system is MCF7. Briefly: Induction of apoptosis in human MCF7 cells assessed as fragmented nuclei formation at 10 uM after 24 hrs by Acridine orange-ethidium bromide dual staining based fluorescence microscopic analysis. It counts as functional, cell-based. The essentials:
as §2

In experiment [5] the test system is MCF7. Briefly: Induction of apoptosis in human MCF7 cells assessed as deviations in cell morphology at 10 uM after 24 hrs by Acridine orange-ethidium bromide dual staining based fluorescence microscopic analysis. It is filed as functional.
Experiment [6] relates to MCF7. Briefly: Induction of apoptosis in human MCF7 cells assessed as dead cells at 10 uM after 24 hrs by Acridine orange-ethidium bromide dual staining based fluorescence microscopic analysis. It is filed as functional, cell-based. The gist of the method:
as §2

Experiment [7] has as its system MCF7. Briefly: Induction of apoptosis in human MCF7 cells assessed as condensed chromatin formation at 10 uM after 24 hrs by Acridine orange-ethidium bromide dual staining based fluorescence microscopic analysis. It is filed as functional, cell-based. The essentials:
as §2

The subject of experiment [8] is MCF7. Put plainly: Induction of apoptosis in human MCF7 cells assessed as late apoptotic cells at 10 uM after 24 hrs by fluorescein-12-dUTP/propidium iodide staining based TUNEL assay. It is filed as functional, cell-based. The essentials:
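About 1×10^5 MCF-7 cells/well in 24-well plates treated for 24 h. Cells fixed in 4% paraformaldehyde and permeabilized with 0.2% Triton X-100. Labelled with 50 µM fluorescein-12-dUTP and rTdT for 1 h at 37 °C, stopped with 2×SSC, counterstained with 1 mg/mL propidium iodide. Green TUNEL-positive nuclei scored by fluorescence microscopy.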

Experiment [9] concerns MCF7. Briefly: Induction of apoptosis in human MCF7 cells assessed as loss of cell membrane integrity at 10 uM after 24 hrs by Acridine orange-ethidium bromide dual staining based fluorescence microscopic analysis. It is filed as functional.
Experiment [10] deals with MCF7. Briefly: Induction of apoptosis in human MCF7 cells assessed as expression in caspase 2 at 10 uM after 24 hrs by spectrofluorimetric analysis. It is filed as functional, cell-based. The essentials: as §3
The test system of experiment [11] is MCF7. Put plainly: Induction of apoptosis in human MCF7 cells assessed as condensed nuclei formation at 10 uM after 24 hrs by Acridine orange-ethidium bromide dual staining based fluorescence microscopic analysis. It counts as functional, cell-based. The essentials: as §2
Experiment [12] concerns MCF7. Put plainly: Induction of apoptosis in human MCF7 cells assessed as formation of apoptotic body at 10 uM after 24 hrs by Acridine orange-ethidium bromide dual staining based fluorescence microscopic analysis. It counts as functional, cell-based.
Experiment [13] has as its system MCF7. Briefly: Induction of apoptosis in human MCF7 cells assessed as nuclear fragmented DNA formation at 10 uM after 24 hrs by Hoechst 33342 staining based bright blue field inverted fluorescence microscopic analysis. It is filed as functional, cell-based. The essentials:
(§4)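 Treated MCF-7 cells were incubated for 10 min with Hoechst 33342 stock diluted 1:2,000 in PBS. Nuclei were examined by inverted fluorescence microscopy for condensation and fragmentation, compared with vehicle-control cells.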

Experiment [14] relates to MCF7. Put plainly: Induction of apoptosis in human MCF7 cells assessed as reduction in cell volume at 10 uM after 24 hrs by APOPercentage dye based light microscopic analysis. It is filed as functional. The essentials:
(§5)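 1×10^4 MCF-7 cells grown 48 h to sub-confluence in 96-well plates, then exposed for 24 h. Medium replaced with medium containing APOPercentage dye (phosphatidylserine exposure) for 1 h. Purple-red cells imaged by light microscopy. Cells then lysed and released dye read at 550 nm, against vehicle control.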

Experiment [15] relates to MCF7. Briefly: Induction of apoptosis in human MCF7 cells assessed as chromatin condensation at 10 uM after 24 hrs by APOPercentage dye based light microscopic analysis. It is filed as functional, cell-based. The gist of the method:
as §5

The test system of experiment [16] is MCF7. Put plainly: Inhibition of cell migration of human MCF7 cells after 24 hrs by inverted microscopy based monolayer wound healing migration assay. It counts as functional. The gist of the method: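 About 1×10^5 MCF-7 cells/well grown in DMEM to 80% confluence, then a single scratch made. Debris washed off with PBS and cells treated with test compound, with vincristine as positive control and a vehicle control. Wound gap imaged at 0, 24 and 48 h by inverted microscopy with a stage and eyepiece micrometer. Run in triplicate.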

Experiment [17] concerns MCF7. Briefly: Induction of apoptosis in human MCF7 cells assessed as expression in caspase 9 at 10 uM after 24 hrs by spectrofluorimetric analysis. It is filed as functional, cell-based. The gist of the method:
as §3

Experiment [18] has as its system MCF7. Briefly: Induction of apoptosis in human MCF7 cells assessed as cell shrinkage at 10 uM after 24 hrs by Acridine orange-ethidium bromide dual staining based fluorescence microscopic analysis. It is filed as functional.
For experiment [19], the system named is MCF7. Briefly: Induction of apoptosis in human MCF7 cells assessed as late apoptotic cells at 10 uM after 24 hrs by Acridine orange-ethidium bromide dual staining based fluorescence microscopic analysis. It is filed as functional, cell-based. The gist of the method:
as §2

For experiment [20], the system named is MCF7. Briefly: Induction of apoptosis in human MCF7 cells assessed as nuclear chromatin condensation at 10 uM after 24 hrs by Hoechst 33342 staining based bright blue field inverted fluorescence microscopic analysis. It counts as functional, cell-based. The essentials:
as §4

As to `C/C(=N/c1nnc(Cc2c[nH]c3ccccc23)s1)c1cc2cc(Br)ccc2oc1=O`, the values for the IC50 in the experiment on Vero and with MCF7 [1] were 113 µM and 82.1 µM, respectively.

With `C/C(=N/c1nnc(CCc2c[nH]c3ccccc23)s1)c1cc2cc(Br)ccc2oc1=O`, the IC50 in the experiment with Vero was determined as 43.1 µM; with MCF7 [1], 36.1 µM.

Regarding `C/C(=N/c1nnc(CCCc2c[nH]c3ccccc23)s1)c1cc2cc(Br)ccc2oc1=O`, the result with MCF7 [2], in the experiment on MCF7 [3], in the experiment on MCF7 [4], with MCF7 [5], in the experiment with MCF7 [6] and with MCF7 [7] was Active. Also, the outcome with MCF7 [8], in the experiment with MCF7 [9], with MCF7 [11], with MCF7 [12], in the experiment with MCF7 [13] and with MCF7 [14] was Active. The outcome in the experiment with MCF7 [15], with MCF7 [17], with MCF7 [18], in the experiment on MCF7 [19] and with MCF7 [20] was Active. The IC50 in the experiment on Vero was 116 µM; in the experiment on MCF7 [1], 8.01 µM. Further, the result in the experiment with MCF7 [10] was inactive. In addition, the inhibition result in the experiment with MCF7 [16] was “Active”.
